From ChEMBL document CHEMBL1128487, “Reduced-size antagonists of luteinizing hormone-releasing hormone active in vitro” (1995)
Square brackets hold non-standard residues; d marks the D form. Peptide text beside a SMILES is read from it. 2Nal = N[C@@H](Cc1ccc2ccccc2c1)C(=O)O

Assays:
[1] = biological target: T1, Gonadotropin-releasing hormone receptor (Rattus norvegicus) (UniProt P30969); test: In vitro inhibition of LH release in rat pituitary cells at a dose of 1 ug of analogue and 1 ng of LHRH.; assay type: functional, cell-based; settings: Pituitary gland cell
T1 sequence (whole entry): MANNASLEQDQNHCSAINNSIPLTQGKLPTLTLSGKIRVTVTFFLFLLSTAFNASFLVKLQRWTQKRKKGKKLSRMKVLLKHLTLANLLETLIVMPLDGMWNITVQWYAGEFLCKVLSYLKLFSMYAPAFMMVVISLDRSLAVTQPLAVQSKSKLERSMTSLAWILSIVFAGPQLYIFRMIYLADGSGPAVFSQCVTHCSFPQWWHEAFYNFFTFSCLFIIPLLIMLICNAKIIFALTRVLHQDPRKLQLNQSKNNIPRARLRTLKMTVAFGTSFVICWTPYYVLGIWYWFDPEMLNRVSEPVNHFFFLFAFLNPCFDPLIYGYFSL
In short: (§1)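 Anterior pituitaries from female Sprague-Dawley rats (240-260 g, 18 rats) were minced and dispersed in Gey's solution with trypsin, DNase I and LBBI. Cells were plated in DMEM with 0.45% glucose, 25 mM HEPES, serum, T and 100 nM dexamethasone at about 3.0 × 10^5 cells/mL and cultured 4 days at 37 °C in 8% CO2. Cells were then exposed to antagonist plus 1 ng LHRH in Gey's solution with 0.3% glucose for 2 h. LH in the medium was measured by RIA as ng/mL of RP-3.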

[2] = biological target: T1, Gonadotropin-releasing hormone receptor (Rattus norvegicus); test: In vitro antagonistic activity against LH release in rat pituitary cells for control.; assay type: functional, cell-based; settings: Pituitary gland cell; in short: as §1
[3] = biological target: T1, Gonadotropin-releasing hormone receptor (Rattus norvegicus); test: In vitro inhibition of LH release was determined in rat pituitary cells at a dose of 0.03 ug of analogue and 1 ng of LHRH; assay type: functional, cell-based; settings: Pituitary gland cell; in short: as §1
[4] = biological target: T1, Gonadotropin-releasing hormone receptor (Rattus norvegicus); test: In vitro inhibition of LH release was determined in rat pituitary cells at a dose of 0.3 ug of analogue and 1 ng of LHRH; assay type: functional, cell-based; settings: Pituitary gland cell; in short: as §1
[5] = biological target: T1, Gonadotropin-releasing hormone receptor (Rattus norvegicus); test: In vitro inhibition of LH release was determined in rat pituitary cells at a dose of 0.1 ug of analogue and 1 ng of LHRH; assay type: functional, cell-based; settings: Pituitary gland cell; in short: as §1
Rattus norvegicus = organism: Rattus norvegicus; test: In vitro inhibition of LH release in rat pituitary cells at a dose of 1 ng LHRH in absence of the compound.; assay type: functional, Pituitary gland cell; design: unit: ng/mL; in short: as §1
[6] = biological target: T1, Gonadotropin-releasing hormone receptor (Rattus norvegicus); test: In vitro inhibition of LH release determined in rat pituitary cells at a dose of 3 ug of analogue and 1 ng of LHRH; assay type: functional, cell-based; settings: Pituitary gland cell; in short: as §1
[7] = biological target: T1, Gonadotropin-releasing hormone receptor (Rattus norvegicus); test: In vitro inhibition of LH release was determined in rat pituitary cells at a dose of 30 ug of analogue and 1 ng of LHRH; assay type: functional, cell-based; settings: Pituitary gland cell; in short: as §1
[8] = biological target: T1, Gonadotropin-releasing hormone receptor (Rattus norvegicus); test: In vitro inhibition of LH release was determined in rat pituitary cells at a dose of 10 ug of analogue and 1 ng of LHRH; assay type: functional, cell-based; settings: Pituitary gland cell; in short: as §1
[9] = biological target: T1, Gonadotropin-releasing hormone receptor (Rattus norvegicus); test: In vitro inhibition of LH release was determined in rat pituitary cells at a dose of 100 ug of analogue and 1 ng of LHRH; assay type: functional, cell-based; settings: Pituitary gland cell; in short: as §1

Structure (SMILES)	Activity [1]	Activity [2]	Activity [3]	Activity [4]	Activity [5]	Activity (Rattus norvegicus)	Activity [6]	Activity [7]	Activity [8]	Activity [9]
CCNC(=O)[C@@H]1CCCN1C(=O)[C@H](CCCN=C(N)N)NC(=O)[C@H](CC(C)C)NC(=O)[C@@H](Cc1c[nH]c2ccccc12)NC(=O)[C@H](Cc1ccc(O)cc1)NC(=O)[C@H](CO)NC(=O)[C@@H](Cc1ccc2ccccc2c1)NC(C)=O	2	2.1	85	10	40	149	–	–	–	–
CC(=O)N[C@H](Cc1ccc2ccccc2c1)C(=O)N[C@@H](CO)C(=O)N[C@@H](Cc1ccc(O)cc1)C(=O)N[C@H](Cc1ccc2ccccc2c1)C(=O)N[C@@H](CC(C)C)C(=O)N[C@@H](CCCN=C(N)N)C(=O)N1CCC[C@H]1C(N)=O	4	4.1	154	13	74	167	3	–	–	–
CCNC(=O)[C@@H]1CCCN1C(=O)[C@H](CCCN=C(N)N)NC(=O)[C@H](CC(C)C)NC(=O)[C@@H](Cc1cccnc1)NC(=O)[C@H](Cc1ccc(O)cc1)NC(=O)[C@H](CO)NC(=O)[C@@H](Cc1ccc2ccccc2c1)NC(C)=O	34	9	–	69	134	279	14	–	–	–
CC(=O)N[C@@H](Cc1ccc2ccccc2c1)C(=O)N[C@@H](CCCN=C(N)N)C(=O)N[C@@H](C)C(N)=O	151	3.5	–	–	–	153	145	66	101	69
CC(=O)N[C@H](Cc1ccc2ccccc2c1)C(=O)N[C@@H](CO)C(=O)N[C@@H](Cc1ccc(O)cc1)C(=O)N[C@H](Cc1ccc2ccccc2c1)C(=O)N[C@@H](CC(C)C)C(=O)N[C@@H](CCCN=C(N)N)C(=O)N1CCC[C@H]1C(=O)NCC(N)=O	50	3.8	–	112	157	132	45	–	–	–
CC(=O)N[C@H](Cc1ccc2ccccc2c1)C(=O)N[C@@H](CO)C(=O)N[C@@H](CCCCNC(=O)c1ccccn1)C(=O)N[C@H](CCCCNC(=O)c1ccccn1)C(=O)N[C@@H](CC(C)C)C(=O)N[C@@H](CCCN=C(N)N)C(=O)N1CCC[C@H]1C(=O)N[C@H](C)C(N)=O	26	7.2	–	60	118	224	8	–	–	–
CC(=O)N[C@H](Cc1ccc2ccccc2c1)C(=O)N[C@@H](CO)C(=O)N[C@@H](Cc1ccc(O)cc1)C(=O)N[C@H](CCCCNC(=O)c1ccccn1)C(=O)N[C@@H](CC(C)C)C(=O)N[C@@H](CCCN=C(N)N)C(=O)N1CCC[C@H]1C(=O)N[C@H](C)C(N)=O	67	6.3	–	154	201	241	29	–	–	–
CCNC(=O)[C@@H]1CCCN1C(=O)[C@H](CCCCNC(C)C)NC(=O)[C@H](CC(C)C)NC(=O)[C@@H](CCCCNC(=O)c1ccccn1)NC(=O)[C@H](Cc1ccc(O)cc1)NC(=O)[C@H](CO)NC(=O)[C@@H](Cc1ccc2ccccc2c1)NC(C)=O	–	–	–	–	–	151	–	–	–	–
CCNC(=O)[C@@H]1CCCN1C(=O)[C@H](CCCN=C(N)N)NC(=O)[C@H](CC(C)C)NC(=O)[C@@H](CCCCNC(=O)c1ccccn1)NC(=O)[C@H](CCCCNC(=O)c1ccccn1)NC(=O)[C@H](CO)NC(=O)[C@@H](Cc1ccc2ccccc2c1)NC(C)=O	–	–	–	–	–	149	–	–	–	–
CC(=O)N[C@@H](Cc1ccc2ccccc2c1)C(=O)N[C@@H](CCCCNC(=O)c1ccccn1)C(=O)N1CCC[C@H]1C(N)=O	145	3.1	–	–	–	145	139	113	129	71
CC(=O)N[C@H](Cc1ccc2ccccc2c1)C(=O)N[C@@H](CO)C(=O)N[C@@H](Cc1ccc(O)cc1)C(=O)N[C@H](Cc1cccnc1)C(=O)N[C@@H](CC(C)C)C(=O)N[C@@H](CCCN=C(N)N)C(=O)N1CCC[C@H]1C(=O)N[C@H](C)C(N)=O	–	–	–	–	–	251	–	–	–	–
CC(=O)N[C@@H](Cc1ccc2ccccc2c1)C(=O)N[C@@H](CO)C(=O)N[C@@H](Cc1ccc(O)cc1)C(=O)N[C@@H](Cc1cccnc1)C(=O)N[C@@H](CC(C)C)C(=O)N[C@@H](CCCN=C(N)N)C(=O)N1CCC[C@H]1C(=O)N[C@H](C)C(N)=O	33	4.8	–	72	112	–	11	–	–	–
CCNC(=O)[C@@H]1CCCN1C(=O)C(CCCN=C(N)N)NC(=O)[C@H](CC(C)C)NC(=O)[C@H](CCCCNC(=O)c1ccccn1)NC(=O)C(CCCCNC(=O)c1ccccn1)NC(=O)[C@H](CO)NC(=O)[C@H](Cc1ccc2ccccc2c1)NC(C)=O (stereo partly drawn)	8	2.1	108	27	72	–	–	–	–	–
CCNC(=O)[C@@H]1CCCN1C(=O)[C@H](CCCCNC(C)C)NC(=O)[C@H](CC(C)C)NC(=O)[C@H](CCCCNC(=O)c1ccccn1)NC(=O)[C@H](Cc1ccc(O)cc1)NC(=O)[C@H](CO)NC(=O)[C@H](Cc1ccc2ccccc2c1)NC(C)=O	118	3.5	194	157	200	–	–	–	–	–
CC(=O)N[C@@H](Cc1ccc2ccccc2c1)C(=O)N[C@@H](C)C(N)=O (Ac-[2Nal]-Ala-NH2)	148	3.5	–	–	–	153	153	88	124	16
CCNC(=O)[C@@H]1CCCN1C(=O)[C@H](Cc1ccc2ccccc2c1)NC(C)=O (Ac-[2Nal]-Pro-NHEt)	135	3.1	–	–	–	145	141	59	101	14
CCNC(=O)[C@@H]1CCCN1C(=O)[C@H](CC(C)C)NC(=O)[C@H](Cc1ccc2ccccc2c1)NC(=O)[C@H](Cc1ccc(O)cc1)NC(=O)[C@H](CO)NC(=O)[C@H](Cc1ccc2ccccc2c1)NC(C)=O (Ac-[2Nal]SY[2Nal]LP-NHEt)	155	3.1	–	148	–	145	151	11	55	–
CC(=O)N[C@@H](Cc1ccc2ccccc2c1)C(=O)N[C@@H](CO)C(=O)N[C@@H](Cc1ccc2ccccc2c1)C(=O)N[C@@H](CC(C)C)C(=O)N[C@@H](CCCN=C(N)N)C(=O)N1CCC[C@H]1C(=O)N[C@@H](C)C(N)=O (Ac-[2Nal]S[2Nal]LRPA-NH2)	13	2.3	–	37	117	155	4	–	–	–
CC(=O)NC(Cc1ccc2ccccc2c1)C(=O)N[C@@H](CO)C(=O)N[C@@H](Cc1ccc(O)cc1)C(=O)NC(Cc1ccc2ccccc2c1)C(=O)N[C@@H](CC(C)C)C(=O)N[C@@H](CCCCNC(C)C)C(=O)N1CCC[C@H]1C(=O)N[C@H](C)C(N)=O (stereo in doubt)	55	2.1	127	104	135	149	23	–	–	–
CC(C)C[C@H](NC(=O)C(Cc1ccc2ccccc2c1)NC(=O)[C@H](Cc1ccc(O)cc1)NC(=O)[C@H](CO)NC(=O)[C@H](Cc1cccnc1)NC(=O)[C@H](Cc1ccc(Cl)cc1)NC(=O)[C@@H]1CCC(=O)N1)C(=O)N[C@@H](CCCN=C(N)N)C(=O)N1CCC[C@H]1C(=O)N[C@H](C)C(N)=O (stereo in doubt)	149	3.8	165	170	158	132	–	–	–	–
CCNC(=O)[C@@H]1CCCN1C(=O)[C@H](CCCCNC(C)C)NC(=O)[C@H](CC(C)C)NC(=O)C(Cc1ccc2ccccc2c1)NC(=O)[C@H](Cc1ccc(O)cc1)NC(=O)[C@H](CO)NC(=O)C(Cc1ccc2ccccc2c1)NC(C)=O (stereo in doubt)	6	3.5	146	26	133	148	4	–	–	–
CC(=O)N[C@@H](Cc1ccc(Cl)cc1)C(=O)N[C@@H](Cc1cccnc1)C(=O)N[C@@H](CO)C(=O)N[C@@H](Cc1ccc(O)cc1)C(=O)NC(Cc1ccc2ccccc2c1)C(=O)N[C@@H](CC(C)C)C(=O)N[C@@H](CCCN=C(N)N)C(=O)N1CCC[C@H]1C(=O)N[C@H](C)C(N)=O (stereo in doubt)	145	3.5	152	152	165	151	77	–	–	–
